The values that follow come from ChEMBL document CHEMBL4513216, “Probing the Open Global Health Chemical Diversity Library for Multistage-Active Starting Points for Next-Generation Antimalarials” (ACS Infect Dis, 2020).

SMILES strings stand for the structures.

The data set in a line: Toxicity liver stage against HepG2, at 10uM. Format: cell-based. On the set-up: test concentration 10 uM, cell line HepG2-A16-CD81EGFP. Conditions: human, HepG2-A16-CD81EGFP cells; read-out: INHIBITION
The gist of the method: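 Uninfected HepG2-A16-CD81EGFP cells, 3 × 10^3 per well, 1536-well, plated on prespotted compound at 10 μM final, parasite-free screening media added to match infected plates; puromycin 10 μM positive, DMSO 0.5% negative; run in parallel with 48 h PbLuc assay at 37 °C, 5% CO2; viability by CellTiter-Glo luminescence, normalized to controls.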

In the case of `CCNC(=O)NCCc1csc(N2CCCC2)n1`, the cytotoxicity at 10 µM was -4.63%.
As for `CC(C)c1nnc2n1CCN(CC(=O)N1CCc3ccccc3C1)C2`, the cytotoxicity at 10 µM was -5.92%.
For the compound `CCc1nnc2n1CCN(C(=O)c1cc(C)n(-c3ccccc3)c1C)C2`, the cytotoxicity at 10 µM was -8.7%.
On to `CCc1noc(C)c1C(=O)N1CCCC1c1c(C)nn(C)c1OC` (stereo not given), for which the cytotoxicity at 10 µM is -12.1%.
Regarding `O=C(Nc1ccccc1)N1CCC(n2cc3[nH]cccc-3c2=O)CC1`, the cytotoxicity at 10 µM was -3.73%.
For `O=C(N[C@@H]1CN(c2ncc(F)cn2)[C@@H]2COC[C@@H]21)c1cscn1`, the cytotoxicity at 10 µM was -139%.
In the case of `COc1cc(CN2C[C@@H]3CNC(=O)[C@H](C)[C@@H]3C2)cc(OC)c1`, the cytotoxicity at 10 µM was 0.405%.
With `O=C([C@@H]1CCCO1)N1CCC(Cn2cc(-c3ccsc3)nn2)CC1`, the cytotoxicity at 10 µM was 3.43%.
As to `CC(C)C(C)(C#N)NC(=O)Cn1cc(Cl)cn1` (stereo not given), the cytotoxicity at 10 µM worked out at 1.18%.
For `CCN(Cc1ccncc1)C(=O)c1cn(CCC2CCCCC2)nn1`, the cytotoxicity at 10 µM is 10.5%.
The value for `COc1ccc(C)cc1-n1ccc(C(=O)NCC2CCCOC2)n1` (stereo not given) was -2.51%; that for `O=C(c1ccc2nccn2c1)N1CCC(CCn2cccn2)CC1` was -1.63%; that for `CC(=O)NCCOc1c(C)cccc1C` was -2.33%.
On to `O=C(C1CCC1)N1CCN(c2snc3ccccc23)CC1`, for which the cytotoxicity at 10 µM is 11.2%.
With `O=C(Nc1ccc2c(c1)OCO2)N1CCN(CCn2ccnc2)CC1`, the cytotoxicity at 10 µM was -14.2%.
The value for `CC(C)CCN1CCc2nc(N3CCOCC3)nc(NC(C)C)c2C1` was -113%; that for `Cc1n[nH]cc1CNCc1ccnc(OCC(F)(F)F)c1` was 5.33%.
The value for `COc1ccc(-n2nnnc2C(C)(C)Nc2ccc(C)cc2C)cc1` was 52.4%.
The result for `Cc1nc(CNC(=O)NC(C)c2ccc3c(c2)OCCCO3)cs1` (stereo not given) reads -0.535%; that for `CSc1ccc(CCNC(=O)Cc2c(C)n[nH]c2C)cc1`, 1.02%.
For the compound `CCn1cc(C(=O)NCCc2nc(-c3ccc(C)cc3)n[nH]2)c(C)n1`, the cytotoxicity at 10 µM came to 9.03%.
`CCOc1ccc(CN(C)C(C)C(=O)Nc2cc(C)no2)cc1` (stereo not given): the cytotoxicity at 10 µM came out at 10.6%.
Take `Cc1ncsc1CCN(C)C(=O)CN1CCOc2ccccc2C1`: the cytotoxicity at 10 µM stood at 5.72%.
As to `Cc1nc(C2CCN(c3ccccc3)CC2)no1`, the cytotoxicity at 10 µM was -28.4%.
The value for `CCc1cc(N2CCCC(c3noc(CC)n3)C2)ncn1` (stereo not given) was 9.74%; that for `Cc1ccccc1C(C)NC(=O)Cc1c(C)nc2cc(=O)[nH]n2c1C` (stereo not given) was 10.8%; that for `O=c1[nH]c(N2CC(O)C2)nc2c1cnn2-c1ccccc1` was 1.92%.
The value for `COc1ccc2c(c1)OCC(Cc1cnccc1N)C2` (stereo not given) was 4.28%.
The result for `O=C(c1cccnc1N1CCOC(c2ccc(F)cc2)C1)N1CCCC1` (stereo not given) reads 8.04%; that for `Cc1ccccc1N1CCCN(C(=O)CN2C(=O)OC[C@@H]2C(C)C)CC1`, 4.02%.
`O=C(NCCNc1cnccn1)N1CCN(c2nccs2)CC1`: the cytotoxicity at 10 µM was -0.84%.
`COc1ncc(C(=O)N2CCC3(CC2)C(=O)Nc2ccccc23)cn1`: the cytotoxicity at 10 µM was -140%.
Turning to `O=C(NCCCN1CCOCC1)C1CCCN(Cc2ccco2)C1` (stereo not given), the cytotoxicity at 10 µM was -0.911%.
Take `CCC(=O)CNC(=O)CCn1nc2ccccn2c1=O`: the cytotoxicity at 10 µM was 9.5%.
The result for `N#Cc1cccc(OCCN2CCCC2C(=O)NC2CC2)c1` (stereo not given) reads -3.78%; that for `COc1cccc(Cn2ncnc2COC(C)C)c1`, -5.62%.
The result for `Cc1noc(C)c1CCN1CCCC1c1nc2cc(F)ccc2[nH]1` (stereo not given) reads 9.3%; that for `CCc1ccc(C2COCCN2C(=O)Nc2cccc(C(C)=O)c2)o1` (stereo not given), -7.13%.
The result for `Cn1ncc(C2CC(=O)NCc3nc4ccccn4c32)c1C1CC1` (stereo not given) reads 6.9%; that for `CN(C)CCNC(=O)Cn1cnc2cc(NC(=O)C3CC3)ccc21`, -14.3%.
As for `Cc1cc(C(=O)NC2CCN(C(=O)Nc3cccnc3)CC2)c(C)o1`, the cytotoxicity at 10 µM was determined as 6.62%.
On to `CCOC(=O)[C@H]1CNC[C@H]1C(=O)OCC`, for which the cytotoxicity at 10 µM came out at 9.24%.
The value for `N#CC(NC(=O)CC1CCSCC1)c1cnn(-c2ccccc2)c1` (stereo not given) was 6.1%.
The result for `c1c2c(nn1CC1CC1)C(CNC1CCOCC1)OCC2` (stereo not given) reads 7.43%; that for `CC(c1ccco1)N(C(=O)c1cc2c([nH]c1=O)CCCC2=O)C1CC1` (stereo not given), -3.21%.
The value for `Fc1ccccc1Cc1noc(CN2CC[C@@H]3CCCC[C@H]3C2)n1` was -6.1%.
Regarding `COc1ccc(O[C@H]2COCCN(Cc3c[nH]c4ccccc34)C2)cc1`, the cytotoxicity at 10 µM stood at 1.82%.
Take `C/C(Cl)=C/CNC(=O)C1CCC2(CC1)CN(C)C(=O)c1ccccc1O2` (stereo not given): the cytotoxicity at 10 µM amounted to 4.52%.
Regarding `COc1ccc(C)cc1-c1csc(Cn2ccc(=O)[nH]c2=O)n1`, the cytotoxicity at 10 µM stood at 4.16%.
On to `Cc1nc([C@H]2C[C@@H]3CCN(Cc4ccc5c(c4)OCO5)C[C@H]3O2)no1`, for which the cytotoxicity at 10 µM was -110%.
Turning to `CC(=O)c1cccc(S(=O)(=O)N2CSCC2C(=O)NCC(F)(F)F)c1` (stereo not given), the cytotoxicity at 10 µM stood at 3.78%.
In the case of `O=C(NCc1ccoc1)NC1CCN(c2ncccn2)CC1`, the cytotoxicity at 10 µM was determined as 6.36%.
The result for `CCCc1cc(N2CCCCC2Cn2cc(C)cn2)n2ncnc2n1` (stereo not given) reads -0.554%; that for `CCN1C(=O)CC(N(C)Cc2nc3ccccc3c(=O)[nH]2)C1=O` (stereo not given), 2.06%; that for `CC(C)c1cc(=O)[nH]c(C(C)(C)N)n1`, -1.05%.
`CC(C)c1nc(O)c2nnn(C[C@H]3CCCN(Cc4ccsc4)C3)c2n1`: the cytotoxicity at 10 µM was 1.8%.
The value for `CCOCC1CN(C)Cc2cnn(CC3CCCC3)c21` (stereo not given) was -9.7%; that for `CC(=O)c1ccc(NC(=O)c2ccc3c(c2)C2(CCCCC2)CN3)cc1` was -108%; that for `Cc1cc(OC(F)F)c(C(=O)N2CCN(C3CC3)CC2)s1` was 9.05%.
Turning to `CNC(=O)[C@@]12CCO[C@@H]1CCN(S(=O)(=O)c1ccc(C)cc1)C2`, the cytotoxicity at 10 µM is -69.9%.
With `CCC[C@H]1CN(Cc2ccc(N(C)C)nc2)C[C@@H]1NC(=O)CCOC`, the cytotoxicity at 10 µM was found to be 15.5%.
With `NC(=O)C1CCN(C(=O)c2ccn(-c3ccc(F)cc3)n2)CC1`, the cytotoxicity at 10 µM is -1.34%.
On to `Cc1nnc([C@H]2CC[C@@H]3[C@@H](CCN3Cc3c(C)noc3C)O2)o1`, for which the cytotoxicity at 10 µM was -2.26%.
Regarding `Cc1cc(C)n(C2CCCN(C(=O)Cc3cccc(F)c3)C2)n1` (stereo not given), the cytotoxicity at 10 µM was -8.09%.
For the compound `CCS(=O)(=O)CCNC(=O)c1ccc(-c2ccc(C)cc2)cc1F`, the cytotoxicity at 10 µM was -14.2%.
With `CC(C)N1CCC(c2ccnc3c(C(=O)N4CCOCC4)ncn23)CC1`, the cytotoxicity at 10 µM was -5.89%.
Consider `Cn1ncc2c(N[C@H]3CCCC[C@@H]3O)nc(C(C)(C)C)nc21`, for which the cytotoxicity at 10 µM is -21.5%.
Take `NC(=O)C1CCN(C(=O)c2ccn(-c3ccc(F)cc3)n2)C1` (stereo not given): the cytotoxicity at 10 µM was -6.02%.
`CN(C)Cc1cc(-c2nccn2CCc2cccnc2)ccc1O`: the cytotoxicity at 10 µM was -42.9%.
On to `c1coc(CN2CCc3ncnc(C4CCOC4)c3CC2)c1` (stereo not given), for which the cytotoxicity at 10 µM is 10.2%.
Regarding `Cc1nc2cc(CNC(=O)C3CC(=O)N(CCN(C)C)C3)ccc2n1C` (stereo not given), the cytotoxicity at 10 µM was -4.31%.
On to `O=C(Cn1cnc2cc3c(cc21)OCCCO3)NC1CCCC1`, for which the cytotoxicity at 10 µM came to 3.92%.
Take `O=C(CCc1ccccn1)N1CCN(C(=O)CC2CCCCC2)CC1`: the cytotoxicity at 10 µM was -1.8%.
The result for `CCc1nc(CN2CCCC(NCc3ncc(C(C)(C)C)o3)C2)no1` (stereo not given) reads 1.97%; that for `CNC(=O)[C@@H]1C[C@H]2CN(C(=O)c3ccccn3)C[C@H]2N1C(C)C`, 7.45%.
As to `CCn1ccnc1CN1CCCC1c1c(C)nn(C)c1OC` (stereo not given), the cytotoxicity at 10 µM was -0.386%.
Take `CCC1CN(C)c2ccccc2CN1C(=O)Nc1ccc(C)cc1` (stereo not given): the cytotoxicity at 10 µM was 4.01%.
For the compound `Cn1cc(CC2CC(=O)N(Cc3ccc(OC(F)F)cc3)C2=O)cn1` (stereo not given), the cytotoxicity at 10 µM stood at 6.6%.
Consider `O=C1CO[C@@H]2CN(C(=O)CCc3ccccc3)C[C@H]2N1`, for which the cytotoxicity at 10 µM amounted to 6.06%.
`Cc1cccnc1CN1CCOC(Cc2cccc3ccccc23)C1` (stereo not given): the cytotoxicity at 10 µM is -2.43%.
The result for `CO[C@H]1CN(C(=O)c2ccc(-c3ccccc3)[nH]2)CC[C@H]1N` reads 3.64%.
Consider `Cc1cc(CNc2ccnn2C)ccc1-n1cncn1`, for which the cytotoxicity at 10 µM is -43.2%.
As for `COc1ccccc1OCC(=O)NS(=O)(=O)c1ccc(C)s1`, the cytotoxicity at 10 µM is -12.7%.
Regarding `CCC(=O)NS(=O)(=O)c1cccnc1Nc1cccc(Cl)c1Cl`, the cytotoxicity at 10 µM came to 0.0207%.
For `O=C(Cc1cccnc1)NC1COc2ccccc2C1=O` (stereo not given), the cytotoxicity at 10 µM was -3.77%.
Turning to `CCNC(=O)[C@@H]1C[C@@H](n2cc(CC3CCCCC3)nn2)CN1`, the cytotoxicity at 10 µM was 5.42%.
Consider `CC(C)(C)CC(=O)NCC1CCCS1` (stereo not given), for which the cytotoxicity at 10 µM was found to be 11.2%.
For the compound `CCc1cc(O)n2nc(C3CCN(C(=O)c4ccncc4)CC3)cc2n1`, the cytotoxicity at 10 µM turned out to be 3.51%.
As to `Cc1ccc(C)c(CN(C)Cc2nnc3ccccn23)c1`, the cytotoxicity at 10 µM is -10.5%.
Consider `Cn1cc(CN2CCCC3(CCCN3S(C)(=O)=O)C2)cn1` (stereo not given), for which the cytotoxicity at 10 µM amounted to 2.08%.
The result for `Cc1cc(C)cc(C2(C(=O)NCC3CCN(CC(F)(F)F)C3)CC2)c1` (stereo not given) reads -1.62%.
As for `CCCN1CCC2(C1)c1ccccc1S(=O)(=O)N2C` (stereo not given), the cytotoxicity at 10 µM worked out at 9.04%.
For the compound `Cc1cc(OCC(=O)NC(C)c2ccc(N3CCOCC3)cc2)no1` (stereo not given), the cytotoxicity at 10 µM was -12.9%.
Consider `CN(Cc1cccs1)c1nc2c(cnn2C(C)(C)C)c(=O)[nH]1`, for which the cytotoxicity at 10 µM was 9.75%.
The value for `O=C(O)C1(Oc2ccc3ccccc3c2)CCN(c2ncccn2)CC1` was 1.46%.
